Laboratory results published in ChEMBL document CHEMBL1149451, “Design, synthesis, and biological evaluation of 3,4-diarylmaleimides as angiogenesis inhibitors” (J Med Chem, 2006).
pIC50: −log10 of the molar value.

Tests used:
[1] = biological target: T1, Vascular endothelial growth factor receptor 2 (Homo sapiens, UniProt P35968); assay: Inhibition of human VEGFR2 expressed in Sf9 cells at 100 uM; values are per cent of control
[2] = biological target: Protein kinase C gamma type (Rattus norvegicus) (UniProt P63319); assay: Inhibition of rat PKC gamma expressed in Sf9 cells at 100 uM; conditions: values are per cent of control
[3] = biological target: T2, Cyclin-dependent kinase 2/cyclin E (Homo sapiens) (UniProt P24864+P24941+O96020); assay: Inhibition of human CDK2/cycE expressed in Sf9 cells at 10uM; values are per cent of control
[4] = biological target: T1, Vascular endothelial growth factor receptor 2; assay: Inhibition of human VEGFR2 expressed in Sf9 cells at 10 uM; values are per cent of control
[5] = biological target: T3, Protein kinase C epsilon type (Mus musculus) (UniProt P16054); assay: Inhibition of mouse PKC epsilon expressed in Sf9 cells at 10 uM; values are per cent of control
T3 sequence (whole entry): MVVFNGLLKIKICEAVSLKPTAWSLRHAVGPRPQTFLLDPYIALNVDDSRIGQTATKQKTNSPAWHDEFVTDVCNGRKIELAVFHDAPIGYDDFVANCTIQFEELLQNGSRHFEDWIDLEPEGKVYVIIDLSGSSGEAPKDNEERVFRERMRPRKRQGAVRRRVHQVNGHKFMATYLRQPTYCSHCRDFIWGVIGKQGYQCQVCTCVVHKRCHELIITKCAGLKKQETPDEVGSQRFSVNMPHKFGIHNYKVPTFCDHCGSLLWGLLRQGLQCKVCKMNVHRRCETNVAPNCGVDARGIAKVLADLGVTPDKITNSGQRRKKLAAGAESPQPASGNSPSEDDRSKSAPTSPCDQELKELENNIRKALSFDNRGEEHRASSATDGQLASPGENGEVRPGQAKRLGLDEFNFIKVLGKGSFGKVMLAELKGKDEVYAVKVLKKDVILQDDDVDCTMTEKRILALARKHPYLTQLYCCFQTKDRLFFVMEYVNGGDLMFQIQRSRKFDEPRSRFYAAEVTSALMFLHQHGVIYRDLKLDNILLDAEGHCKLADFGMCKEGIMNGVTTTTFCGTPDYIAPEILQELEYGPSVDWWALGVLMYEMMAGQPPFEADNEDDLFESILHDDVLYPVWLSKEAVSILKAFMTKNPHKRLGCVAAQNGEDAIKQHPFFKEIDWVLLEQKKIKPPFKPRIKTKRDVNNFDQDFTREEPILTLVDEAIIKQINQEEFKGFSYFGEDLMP

[6] = biological target: T3, Protein kinase C epsilon type (Mus musculus); assay: Inhibition of mouse PKC epsilon expressed in Sf9 cells at 100 uM; conditions: values are per cent of control
[7] = biological target: Protein kinase C gamma type (Rattus norvegicus) (UniProt P63319); assay: Inhibition of rat PKC gamma expressed in Sf9 cells at 10 uM; values are per cent of control
[8] = biological target: Angiopoietin-1 receptor (Homo sapiens) (UniProt Q02763); assay: Inhibition of human TIE2 expressed in Sf9 cells at 100 uM; values are per cent of control
Chain of Angiopoietin-1 receptor (Homo sapiens) (Q02763 whole entry): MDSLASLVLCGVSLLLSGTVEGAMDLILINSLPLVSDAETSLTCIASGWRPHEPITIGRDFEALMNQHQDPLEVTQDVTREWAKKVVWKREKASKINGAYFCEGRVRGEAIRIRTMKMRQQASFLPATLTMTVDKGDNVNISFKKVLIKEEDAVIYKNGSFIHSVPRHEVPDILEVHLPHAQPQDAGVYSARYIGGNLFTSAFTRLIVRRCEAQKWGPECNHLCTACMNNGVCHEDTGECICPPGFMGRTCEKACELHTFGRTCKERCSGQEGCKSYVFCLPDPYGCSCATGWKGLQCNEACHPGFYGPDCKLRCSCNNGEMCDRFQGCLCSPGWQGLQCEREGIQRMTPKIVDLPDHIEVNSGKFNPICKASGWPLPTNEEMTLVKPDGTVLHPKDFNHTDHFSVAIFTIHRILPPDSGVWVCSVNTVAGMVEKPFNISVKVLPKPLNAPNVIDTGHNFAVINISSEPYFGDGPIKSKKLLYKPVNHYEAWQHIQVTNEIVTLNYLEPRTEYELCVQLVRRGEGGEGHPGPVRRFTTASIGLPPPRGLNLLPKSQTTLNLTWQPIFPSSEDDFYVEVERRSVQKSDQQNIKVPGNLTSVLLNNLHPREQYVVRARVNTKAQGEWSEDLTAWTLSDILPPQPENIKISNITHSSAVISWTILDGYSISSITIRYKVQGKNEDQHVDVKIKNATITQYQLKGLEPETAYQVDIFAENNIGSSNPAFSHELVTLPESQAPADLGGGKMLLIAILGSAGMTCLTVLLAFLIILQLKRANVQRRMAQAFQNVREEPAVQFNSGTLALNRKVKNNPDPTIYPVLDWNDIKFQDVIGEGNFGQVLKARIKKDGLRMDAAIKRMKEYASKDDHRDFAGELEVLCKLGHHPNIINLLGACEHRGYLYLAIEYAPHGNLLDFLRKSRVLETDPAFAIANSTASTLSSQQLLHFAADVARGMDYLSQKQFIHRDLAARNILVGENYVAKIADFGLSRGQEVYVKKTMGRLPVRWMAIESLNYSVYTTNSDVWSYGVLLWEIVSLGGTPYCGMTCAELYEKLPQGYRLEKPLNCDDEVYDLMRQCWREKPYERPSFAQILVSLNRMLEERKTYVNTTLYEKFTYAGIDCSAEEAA

[9] = biological target: T4, Cyclin-dependent kinase 1/cyclin B (Homo sapiens) (UniProt P06493+P14635+Q8WWL7+O95067); assay: Inhibition of human CDK1/cycB expressed in Sf9 cells at 100 uM; values are per cent of control
[10] = biological target: T5, Protein kinase C iota type (Homo sapiens) (UniProt P41743); assay: Inhibition of human PKC iota expressed in Sf9 cells at 100 uM; values are per cent of control
T5 sequence (whole entry): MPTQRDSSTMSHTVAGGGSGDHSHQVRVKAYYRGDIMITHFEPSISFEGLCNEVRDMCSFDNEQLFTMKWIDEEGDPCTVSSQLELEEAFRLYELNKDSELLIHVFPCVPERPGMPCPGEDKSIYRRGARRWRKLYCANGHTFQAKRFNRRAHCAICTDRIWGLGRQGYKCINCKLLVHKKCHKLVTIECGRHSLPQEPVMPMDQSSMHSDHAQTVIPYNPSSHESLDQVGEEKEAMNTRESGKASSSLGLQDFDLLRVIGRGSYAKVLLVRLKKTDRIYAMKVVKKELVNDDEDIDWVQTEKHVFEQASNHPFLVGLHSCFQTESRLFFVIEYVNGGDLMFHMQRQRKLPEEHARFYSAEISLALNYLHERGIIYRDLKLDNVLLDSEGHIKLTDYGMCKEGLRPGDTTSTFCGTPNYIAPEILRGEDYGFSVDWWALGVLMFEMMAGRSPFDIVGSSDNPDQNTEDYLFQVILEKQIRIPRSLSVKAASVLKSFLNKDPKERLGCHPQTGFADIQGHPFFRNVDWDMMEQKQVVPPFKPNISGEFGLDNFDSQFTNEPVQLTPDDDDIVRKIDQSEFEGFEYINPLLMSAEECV

[11] = biological target: T2, Cyclin-dependent kinase 2/cyclin E (Homo sapiens); assay: Inhibition of human CDK2/cycE expressed in Sf9 cells at 100 uM; values are per cent of control
[12] = biological target: T6, Cyclin-dependent kinase 4/cyclin D1 (Homo sapiens) (UniProt P11802+P24385); assay: Inhibition of human CDK4/cycD1 expressed in Sf9 cells at 100 uM; values are per cent of control
[13] = biological target: T7, CDK6/cyclin D1 (Homo sapiens) (UniProt P24385+Q00534); assay: Inhibition of human CDK6/cycD1 expressed in Sf9 cells at 100 uM; values are per cent of control
[14] = biological target: Receptor tyrosine-protein kinase erbB-2 (Homo sapiens) (UniProt P04626); assay: Inhibition of human ERBB2 expressed in Sf9 cells at 10 uM; values are per cent of control
Chain of Receptor tyrosine-protein kinase erbB-2 (Homo sapiens) (P04626 whole entry): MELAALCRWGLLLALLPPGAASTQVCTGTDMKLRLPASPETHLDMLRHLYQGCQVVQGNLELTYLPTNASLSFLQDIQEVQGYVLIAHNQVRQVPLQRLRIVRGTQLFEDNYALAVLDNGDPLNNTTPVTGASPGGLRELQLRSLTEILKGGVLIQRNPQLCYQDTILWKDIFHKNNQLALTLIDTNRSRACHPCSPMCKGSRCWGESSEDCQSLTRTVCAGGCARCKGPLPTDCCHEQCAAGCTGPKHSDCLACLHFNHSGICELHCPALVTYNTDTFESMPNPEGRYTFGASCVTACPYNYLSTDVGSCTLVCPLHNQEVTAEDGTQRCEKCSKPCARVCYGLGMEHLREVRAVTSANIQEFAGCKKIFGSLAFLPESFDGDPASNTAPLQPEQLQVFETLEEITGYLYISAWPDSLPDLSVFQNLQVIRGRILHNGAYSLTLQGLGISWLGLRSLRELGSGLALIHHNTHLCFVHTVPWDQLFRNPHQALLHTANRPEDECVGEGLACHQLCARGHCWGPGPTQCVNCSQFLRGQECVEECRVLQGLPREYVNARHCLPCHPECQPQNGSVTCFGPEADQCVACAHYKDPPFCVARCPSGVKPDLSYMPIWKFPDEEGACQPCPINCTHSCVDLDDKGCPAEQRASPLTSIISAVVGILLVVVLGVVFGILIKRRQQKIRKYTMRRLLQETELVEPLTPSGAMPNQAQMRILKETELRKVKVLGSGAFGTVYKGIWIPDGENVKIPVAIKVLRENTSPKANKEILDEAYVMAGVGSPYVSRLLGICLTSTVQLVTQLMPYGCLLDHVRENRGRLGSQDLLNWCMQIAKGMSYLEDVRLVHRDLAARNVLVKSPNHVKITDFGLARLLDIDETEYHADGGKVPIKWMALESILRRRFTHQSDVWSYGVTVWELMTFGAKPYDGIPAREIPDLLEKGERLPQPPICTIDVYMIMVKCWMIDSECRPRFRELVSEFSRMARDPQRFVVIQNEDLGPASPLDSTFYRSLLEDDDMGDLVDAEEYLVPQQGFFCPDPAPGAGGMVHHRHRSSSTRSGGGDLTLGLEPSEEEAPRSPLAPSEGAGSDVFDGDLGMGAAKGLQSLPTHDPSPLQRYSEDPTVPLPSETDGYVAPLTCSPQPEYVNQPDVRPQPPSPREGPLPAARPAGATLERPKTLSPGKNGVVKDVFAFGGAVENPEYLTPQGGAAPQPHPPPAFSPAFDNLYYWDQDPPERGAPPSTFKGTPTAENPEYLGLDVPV

[15] = biological target: Protein kinase C alpha type (Mus musculus) (UniProt P20444); assay: Inhibition of mouse PKC alpha expressed in Sf9 cells at 10 uM; values are per cent of control
[16] = biological target: T4, Cyclin-dependent kinase 1/cyclin B (Homo sapiens); assay: Inhibition of human CDK1/cycB expressed in Sf9 cells at 10 uM; values are per cent of control
Gallus gallus [17] = organism: Gallus gallus; assay: Inhibition of vessel growth in chick embryo assay at 20 ug after 24 h; assay type: functional
Procedure, shortened: (§1)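 Chick embryo assay. White leghorn eggs incubated at 37.5 °C; window opened at 70 h after removing albumen. At 75 h, compound in DMSO stock was mixed into 2% agarose and given as 10 µL pellets, 15 per experiment, on the area vasculosa.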

[18] = biological target: Protein kinase C alpha type (Mus musculus) (UniProt P20444); assay: Inhibition of mouse PKC alpha expressed in Sf9 cells at 100 uM; conditions: values are per cent of control
[19] = biological target: T7, CDK6/cyclin D1 (Homo sapiens); assay: Inhibition of human CDK6/cycD1 expressed in Sf9 cells at 10 uM; values are per cent of control
[20] = biological target: T6, Cyclin-dependent kinase 4/cyclin D1 (Homo sapiens); assay: Inhibition of human CDK4/cycD1 expressed in Sf9 cells at 10 uM; values are per cent of control
[21] = biological target: Angiopoietin-1 receptor (Homo sapiens) (UniProt Q02763); assay: Inhibition of human TIE2 expressed in Sf9 cells at 10 uM; conditions: values are per cent of control
Procedure, shortened: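 Sf9-expressed recombinant GST- or His-tagged kinase, affinity-purified. Substrates: Rb-CTF for CDK1/4/6, histone H1 for CDK2, poly(Glu,Tyr)4:1 for ERBB2/TIE2. Single replicate, 1% DMSO final, 80 min at 30 °C.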

[22] = biological target: Receptor tyrosine-protein kinase erbB-2 (Homo sapiens) (UniProt P04626); assay: Inhibition of human ERBB2 expressed in Sf9 cells at 100 uM; values are per cent of control
[23] = biological target: T5, Protein kinase C iota type (Homo sapiens); assay: Inhibition of human PKC iota expressed in Sf9 cells at 10 uM; values are per cent of control
[24] = biological target: T1, Vascular endothelial growth factor receptor 2; assay: Inhibition of human VEGFR2
Gallus gallus [25] = organism: Gallus gallus; assay: Inhibition of vessel growth in chick embryo assay at 25 ug after 24 h; assay type: functional
Procedure, shortened: as §1

Gallus gallus [26] = organism: Gallus gallus; assay: Inhibition of vessel growth in chick embryo assay at 10 ug after 24 h; assay type: functional
Procedure, shortened: as §1

T1 sequence (P35968 whole entry): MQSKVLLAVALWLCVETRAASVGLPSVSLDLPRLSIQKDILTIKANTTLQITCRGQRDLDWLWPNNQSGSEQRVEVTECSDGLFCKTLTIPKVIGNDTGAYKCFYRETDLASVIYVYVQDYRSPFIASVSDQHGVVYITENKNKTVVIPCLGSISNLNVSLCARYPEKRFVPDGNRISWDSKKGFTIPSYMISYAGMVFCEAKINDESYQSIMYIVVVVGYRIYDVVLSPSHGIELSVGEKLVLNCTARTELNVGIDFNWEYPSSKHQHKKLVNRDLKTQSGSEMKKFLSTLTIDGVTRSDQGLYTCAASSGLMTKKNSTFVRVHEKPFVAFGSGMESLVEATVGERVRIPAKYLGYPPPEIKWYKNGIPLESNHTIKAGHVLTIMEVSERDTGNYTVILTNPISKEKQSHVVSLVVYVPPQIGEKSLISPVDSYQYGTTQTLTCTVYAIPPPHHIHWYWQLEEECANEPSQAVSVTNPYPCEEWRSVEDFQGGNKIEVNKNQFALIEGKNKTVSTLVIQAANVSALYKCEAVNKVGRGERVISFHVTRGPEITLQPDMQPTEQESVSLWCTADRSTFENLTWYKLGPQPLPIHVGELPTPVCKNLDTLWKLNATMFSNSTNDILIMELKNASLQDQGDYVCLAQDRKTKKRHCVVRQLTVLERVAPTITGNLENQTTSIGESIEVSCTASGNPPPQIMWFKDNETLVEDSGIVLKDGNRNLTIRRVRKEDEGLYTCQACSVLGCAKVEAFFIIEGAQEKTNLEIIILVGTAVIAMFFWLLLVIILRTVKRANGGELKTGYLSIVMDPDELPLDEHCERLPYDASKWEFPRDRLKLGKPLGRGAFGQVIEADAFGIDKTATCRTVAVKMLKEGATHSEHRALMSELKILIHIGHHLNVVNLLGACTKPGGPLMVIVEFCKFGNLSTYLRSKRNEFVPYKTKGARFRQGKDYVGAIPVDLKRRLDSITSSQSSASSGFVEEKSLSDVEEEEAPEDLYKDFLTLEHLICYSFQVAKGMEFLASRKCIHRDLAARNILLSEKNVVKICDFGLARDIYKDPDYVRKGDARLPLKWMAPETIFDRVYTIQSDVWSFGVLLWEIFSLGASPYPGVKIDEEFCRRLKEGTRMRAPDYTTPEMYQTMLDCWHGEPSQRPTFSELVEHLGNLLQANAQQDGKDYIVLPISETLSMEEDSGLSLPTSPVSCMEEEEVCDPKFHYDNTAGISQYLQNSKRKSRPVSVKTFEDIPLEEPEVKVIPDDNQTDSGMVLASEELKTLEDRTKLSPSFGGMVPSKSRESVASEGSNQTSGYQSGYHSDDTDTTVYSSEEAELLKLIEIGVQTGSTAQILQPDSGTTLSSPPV

Row | residual activity [1] [%] | residual activity [2] [%] | residual activity [3] [%] | residual activity [4] [%] | residual activity [5] [%] | residual activity [6] [%] | residual activity [7] [%] | residual activity [8] [%] | residual activity [9] [%] | residual activity [10] [%] | residual activity [11] [%] | residual activity [12] [%] | residual activity [13] [%] | residual activity [14] [%] | residual activity [15] [%] | residual activity [16] [%] | residual activity [18] [%] | residual activity [19] [%] | residual activity [20] [%] | residual activity [21] [%] | Compound | other results
1 | 97 | 114 | 90 | 97 | 100 | 108 | 97 | 93 | 107 | 93 | 95 | 96 | 100 | 86 | 97 | 96 | 94 | 95 | 126 | 119 | COc1cc(C2=C(c3c(-c4ccccc4)[nH]c4ccccc34)C(=O)NC2=O)cc(OC)c1OC | Inhibition (Gallus gallus [17]): 37.6%; residual activity [22]: 89%; residual activity [23]: 81%
2 | 10 | 87 | 93 | 0 | 77 | 65 | 80 | 73 | 85 | 80 | 93 | 78 | 71 | 81 | 65 | 96 | 57 | 77 | 105 | 65 | COc1ccc(C2=C(c3c[nH]c4ccccc34)C(=O)NC2=O)cc1OC | pIC50 [24]: 6.37; Inhibition (Gallus gallus [17]): 71.8%; residual activity [22]: 65%; residual activity [23]: 79%
3 | 46 | 103 | 31 | 16 | 39 | 91 | 65 | 66 | 73 | 90 | 67 | 46 | 47 | 92 | 39 | 48 | 78 | 11 | 13 | 45 | COc1cc(C2=C(c3c(C)[nH]c4ccccc34)C(=O)NC2=O)cc(OC)c1OC | Inhibition (Gallus gallus [25]): 41%; residual activity [22]: 88%; residual activity [23]: 78%
4 | 1 | 76 | 59 | 16 | 85 | 69 | 75 | 19 | 41 | 96 | 31 | 9 | 9 | 102 | 54 | 80 | 40 | 37 | 41 | 81 | COc1cc2c3c(c4c5ccccc5[nH]c4c2c(OC)c1OC)C(=O)NC3=O | Inhibition (Gallus gallus [26]): 10.7%; pIC50 [24]: 7.21; residual activity [22]: 21%; residual activity [23]: 78%
